Measurements published in ChEMBL document CHEMBL2169863, “Discovery, structure-activity relationship, and biological evaluation of noninhibitory small molecule chaperones of glucocerebrosidase” (J Med Chem, 2012).
The source made the active and inactive calls. The rule behind the calls is not given here.

Tested on: T1, Lysosomal acid glucosylceramidase (Homo sapiens), P04062 [N409S]
T1 sequence (whole entry): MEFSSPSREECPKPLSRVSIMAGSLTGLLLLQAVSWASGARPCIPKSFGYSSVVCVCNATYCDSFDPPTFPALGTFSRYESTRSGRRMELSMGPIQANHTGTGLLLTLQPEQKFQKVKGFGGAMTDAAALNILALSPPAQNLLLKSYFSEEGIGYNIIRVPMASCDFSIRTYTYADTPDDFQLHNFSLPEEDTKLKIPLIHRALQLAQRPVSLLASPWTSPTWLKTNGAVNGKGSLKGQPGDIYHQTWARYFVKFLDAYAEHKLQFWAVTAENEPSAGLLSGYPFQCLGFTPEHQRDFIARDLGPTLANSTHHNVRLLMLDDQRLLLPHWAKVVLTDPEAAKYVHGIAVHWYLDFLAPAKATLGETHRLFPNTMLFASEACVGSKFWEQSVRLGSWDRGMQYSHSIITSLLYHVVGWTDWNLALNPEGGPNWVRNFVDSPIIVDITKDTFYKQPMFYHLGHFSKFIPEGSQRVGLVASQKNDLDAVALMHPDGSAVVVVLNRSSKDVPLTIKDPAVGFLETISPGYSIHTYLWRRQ
Experiment: Activation of glucocerebrosidase N370S mutant using C12-BODIPY-GlcCer as substrate assessed as half-maximal activation concentration incubated for 5 mins prior to substrate addition measured after 30 to 45 mins by HPLC analysis
Procedure, shortened: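 N370S/N370S patient spleen homogenate at 140 μg/well. Compound was tested at 9 concentrations, 1:2 dilutions from 50 μM. Substrate was 2 mM 4MU-Glc or the C12-BODIPY substrate at 25 μM; other conditions as the plate assay. Stopped reactions were separated on C18 HPLC with fluorescence detection: 4MU at 365/440 nm, C12-BODIPY-Cer at 506/540 nm.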

For `C#Cc1ccc(NC(=O)c2cnn3c(C)cc(C)nc23)cc1`, the Activity was “inactive”.
